# Diaphorase act: activates diaphorase or chemically reduces, flagging diaphorase assay artifacts. Diaphorase/resazurin coupled assay, resorufin fluorescence, 16 min; hits give high values; 1 = vehicle wells, 0 = NADH-free wells. activation factor at 20 µM. 190,000 tested, 0.005% active;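 active = diaphorase activity raised at least twofold by the compound at 20 µM; inactive = activation factor below 2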
#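 Material: Clostridium kluyveri diaphorase, purified enzyme; Quantity: enzyme 0.07 U/mL final; Medium: HEPES pH 7.4 buffer with MgCl2 and Tween 20; Dosing: single compound dose of 20 µM, 1% DMSO final; Schedule: 16 min reaction at room temperature; Measured by: red resorufin fluorescence at 544/590 nm excitation/emission.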
# WT yeast gro inh: growth inhibition of WT yeast, mitochondrial fusion screen; mitochondrial fusion phenotypic screen, WT strain; inhibition, % at 10 µM; 190,000 tested, 2.1% active; AID 1362; in the data active = inhibition above about 58%; tested in S. cerevisiae
# G6PDH CS: inhibits Leuconostoc G6PDH, flagging false hits in G6PDH-based assays; Purified L. mesenteroides G6PDH, diaphorase/resazurin coupled fluorescence, 45 min; inhibition, % at 5 µM; 200,000 tested, 0.12% active
# Diaph inh CS: diaphorase inhibition or chemical oxidation counter-screen; diaphorase resazurin-to-resorufin fluorescence, NADH, 16 min; bacterial (C. kluyveri) enzyme, not human; inhibition, % at 20 µM; 190,000 tested, 0.69% active; AID 1217;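 active = primary screen inhibition at 20 µM above a set limit, cut at about 50% in these data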
#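 Assay system: diaphorase enzyme from Clostridium kluyveri. Quantity: enzyme working solution with 0.14 U/mL diaphorase. Schedule: reaction incubation of 16 min at room temperature. Technique: resorufin fluorescence, excitation 544 nm, emission 590 nm. Controls: No-NADH positive control and DMSO neutral control.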
# L major viab: Leishmania major promastigote growth inhibition; Leishmania major promastigotes, resazurin fluorescence viability; inhibition, % at 10 µM; 200,000 tested, 9% active;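 also: promastigotes grown with compound for 44 hours at 28 °C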
# Hits are given with their value; 0 = inactive; - = not tested or not shown. This is a sample that favours compounds with a hit; in the whole collection about 11% have one here. Rule as the data show it, unless noted: active = inhibition above about 50%; inactive = the rest.
SMILES,Diaphorase act,WT yeast gro inh,G6PDH CS,Diaph inh CS,L major viab
CN1/C(=C\C(=O)c2cncc(Br)c2)C(C)(C)c2ccccc21,0,0,0,0,91
CCOCCCN(Cc1cc2cc(C)cc(C)c2[nH]c1=O)C(=O)N(CC)CC,0,0,0,0,58
CC(=O)N1CCN(CC(=O)Nc2ccccc2Sc2ccccc2)CC1,0,0,0,0,0
Cc1cc(C)cc(N(CCC(=O)Nc2nnc(C)s2)S(=O)(=O)c2ccc(Cl)cc2)c1,0,0,0,0,93
O=C(COC(=O)Cc1cccs1)Nc1ccccc1,0,0,0,0,0
Cc1nn(C)cc1CNCc1c(C(=O)N2CCCCC2)nc2c(C)cccn12,0,0,0,0,0
Cn1c(C2=C(O)CN(Cc3ccccc3)C2=N)[n+](C)c2ccccc21,0,0,0,0,0
COC(=O)Cc1c(C)nc2nc(NCc3cccc([N+](=O)[O-])c3)[nH]n2c1=O,0,0,0,0,0
Cc1cc(C(=S)N2CCOCC2)c(C)n1-c1ccc(Cl)cc1,0,0,0,0,0
CN(C)CC1CCCCC1OC(=O)c1ccc(Cl)cc1Cl (configuration not stated),0,0,0,0,0
O=C(Nc1ccccc1)C1=C[C@@H](c2csc3ccccc23)C[C@@H](OCc2ccc(CO)cc2)O1,0,0,0,0,57.7
CCc1ccc(C2=CC(c3cc(Br)ccc3F)n3ncnc3N2)cc1 (configuration not stated),0,65.3,0,0,0
Cc1cc(C)nc(NS(=O)(=O)c2ccc(N/C=C/C(=O)c3ccc(Cl)cc3)cc2)n1,0,0,0,0,57.5
O=C(NCCn1cc(SCc2ccc(F)cc2)c2ccccc21)c1ccccc1F,0,0,0,0,95
O=c1[nH]n2c(=O)c3c([nH]c2c1N=Nc1cccc(C(F)(F)F)c1)CCCC3,0,0,0,0,0
C=CCN1C(=O)/C(=C/C=C2/N(CC)c3ccc(S(=O)(=O)N(C)C)cc3N2CC)SC1=S,0,0,0,0,0
CC1=NOC(=O)/C1=C\c1ccc(-c2ccc(Cl)c(C(=O)O)c2)o1,0,0,0,0,0
CC(C)Cn1c(=O)c2ccccc2n2c(SCC(=O)N3c4ccccc4CC3C)nnc12 (configuration not stated),0,0,0,0,72
O=C(NCc1ccco1)N1c2ccccc2Sc2ccccc21,0,0,0,0,62.2
CCCCC(=O)Nc1cc(Cl)ccc1C(=O)O,0,0,0,0,0
COc1ccc(CCN=C(N)Nc2nc(C)cc(C)n2)cc1,0,0,0,0,95.2
CC(NC(=O)CSc1nnc(-c2cccc(S(=O)(=O)N3CCCCC3)c2)o1)C12CC3CC(CC(C3)C1)C2 (configuration not stated),0,0,0,0,96
Cc1ccc(-c2cc(=O)c3ccccc3[nH]2)cc1,0,0,0,0,0
Cn1c(CCc2ccccc2)n[nH]c1=S,0,0,0,0,0
O=S(=O)(c1ccc(S(=O)(=O)N2CCCC2)cc1)N1CCCCCC1,0,0,0,0,0
SMILES,Diaphorase act,WT yeast gro inh,G6PDH CS,Diaph inh CS,L major viab
O=C(/C=C/c1ccccc1)Nc1ccc(C(=O)N2CCCCC2)cc1,0,0,0,0,0
Cc1ccc(Sc2ncccc2C(=O)O)c(C)c1,0,0,0,0,0
Cc1cccc(NC(=S)NC2CCCC2)c1,0,0,0,0,0
CCCOc1ccc(C2NC(=S)NC(C)=C2C(=O)c2ccccc2)cc1OC (configuration not stated),0,0,0,0,0
CCC(=O)N1CCN(c2ccc(NC(=O)COc3ccccc3[N+](=O)[O-])cc2)CC1,0,0,0,0,0
CC1Cc2ccccc2N1C(=O)COC(=O)c1ccc(Br)o1 (configuration not stated),0,0,0,0,0
O=C(Nc1nc2ccc(S(=O)(=O)N3CCCC3)cc2s1)c1ccccn1,0,0,0,0,98.7
Clc1ccccc1-c1nnc(CNC2CC2)o1,0,0,0,0,0
CCc1nc(SCC(=O)c2cccs2)c2oc3ccccc3c2n1,0,0,0,0,0
O=[N+]([O-])c1c(NCCCO)cc(Sc2nc3ccccc3s2)c2nonc12,0,0,51,71,0
CC1CCC(C(C)C)C(OC(=O)Cn2c(-c3ccccc3)[n+](C)c3ccccc32)C1 (configuration not stated),0,0,0,0,100
CCOc1ccccc1-n1c(N)c(C(N)=O)sc1=S,0,0,0,0,0
COc1ccccc1NC(=S)N(Cc1cccnc1)Cc1ccccc1Cl,0,0,0,0,77
CCCOc1ccc(-c2nc(C#N)c(N3CCC(C(N)=O)CC3)o2)cc1,0,94.2,0,0,0
CCCN(Cc1ccccc1)C(=S)Nc1cccc(C)c1C,0,0,0,0,0
CCOC(=O)c1cnc(-c2ccccc2O)nc1Cl,0,0,0,0,0
Cc1ccccc1NC(=S)N(Cc1cccnc1)Cc1ccccc1Cl,0,0,0,0,92
Fc1ccc(-c2cc3nc4c(c(N5CCOCC5)n3n2)CCCC4)cc1,0,0,0,0,0
c1ccc(-c2nc(NCc3cccnc3)c3ccccc3n2)cc1,0,0,0,0,80.1
Cc1ccc(C)c(NC(=S)Nc2cccc3cnccc23)c1,0,62,0,55,0
Cc1cccc(Nc2nnc(SCC(=O)NCc3cccs3)s2)c1C,0,0,0,0,58
O=C(Nc1ccc(Br)cc1F)c1cccnc1,0,0,0,0,0
CCOC(=O)C1(CCOc2ccccc2)CCN(Cc2ccc(COC)o2)CC1,0,0,0,0,66.2
COc1ccc(NC(=O)CCCn2c(=O)oc3ccccc32)cc1Cl,0,0,0,0,57.5
CN(C)c1ccc(C(CNC(=O)c2ccccc2Br)c2c[nH]c3ccccc23)cc1 (configuration not stated),0,0,0,0,94
SMILES,Diaphorase act,WT yeast gro inh,G6PDH CS,Diaph inh CS,L major viab
CSC1=C(C#N)C(c2ccccc2)C(C(C)=O)=C(C)N1 (configuration not stated),0,0,0,0,0
CCOC(=O)c1cc2c(=O)n3ccccc3nc2n(CCOC)c1=NC(=O)c1ccncc1,0,0,0,0,0
CC(C)(C)C(=O)/C=C/Nc1ccccc1O,0,0,0,0,98.3
C=C(C)c1cccc(C(C)(C)NC(=O)Nc2ccc(OC)cc2)c1,0,0,0,0,0
COc1ccccc1OCC(=O)NCCSCc1cccc(Cl)c1,0,0,0,0,0
CCC(C)(C)n1nnnc1C(c1cc2ccc(C)cc2[nH]c1=O)N(Cc1cccnc1)Cc1ccco1 (configuration not stated),0,0,0,0,82.8

# Bioassay records: PubChem, several laboratories
